Wee1 degr inh = Wee1 degradation inhibitors, primary screen, cell-based, HeLa, Wee1K328M-luciferase, luminescence. Wee1-like protein kinase (Homo sapiens), P30291. HeLa Luc-Wee1K328M stability; 100% = proteasome inhibitor MG132 effect. reporter increase, % at 5 µM. 1.2% of 220,000 active. AID 1321, 2008;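 active = activation above the mean of all tested compounds plus 3 SD, set per screening run, cut at about 8.8% in these data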;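 note: cells exposed to compound for 20 h before luminescence read; 0% = DMSO alone and 100% = MG132 at 30 µM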
Hck-Nef inh = inhibitors of Nef-activated human Hck kinase, primary screen, biochemical, Z-Lyte FRET, 384-well, Hck-YEEI. Recombinant Hck-YEEI plus Nef, Z-Lyte FRET kinase assay. inhibition, % at 20 µM. 0.68% of 220,000 active;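 active = Hck-Nef kinase inhibition above about 50%, limit read from the data; inactive = inhibition below that limit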;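 note: 0% = DMSO with Hck plus Nef and 100% = Hck alone without Nef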
14-3-3 Bad PPI = inhibitors of 14-3-3 zeta/Bad binding, primary screen, biochemical, TR-FRET, bovine 14-3-3 zeta; TR-FRET 14-3-3zeta/Dy647-pBad peptide displacement, 1 h; inhibition, % at 21.7 µM; 0.71% of 220,000 active;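 active = inhibition above about 70%, limit read from the data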;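 note: 0% = full 14-3-3 plus peptide FRET controls and 100% = background without 14-3-3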
Target sequence (P63103 whole entry, looked up): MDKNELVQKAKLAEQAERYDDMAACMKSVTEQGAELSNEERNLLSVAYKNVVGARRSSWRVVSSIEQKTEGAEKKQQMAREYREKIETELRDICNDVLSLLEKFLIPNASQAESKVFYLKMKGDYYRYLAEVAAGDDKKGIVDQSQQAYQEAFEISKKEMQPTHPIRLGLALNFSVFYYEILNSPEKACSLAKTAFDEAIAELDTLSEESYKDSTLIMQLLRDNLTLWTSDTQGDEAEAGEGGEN
TbHK1 inh = Trypanosoma brucei hexokinase 1 inhibitors, primary screen, biochemical, G6PDH-coupled NADH absorbance, MLSCN library. hexokinase 1 [Trypanosoma brucei]. recombinant TbHK1, G6PDH-coupled NADH A340. inhibition, % at 10 µM. 0.11% of 220,000 active. AID 1430, 2008;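 active = inhibition of 50% or more in the single-dose primary screen; inactive = inhibition below 50%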
Mdm2 ligase inh = MDM2-luciferase reporter signal enhancers, primary screen, MDM2 E3 ligase inhibitor project, cell-based, luminescence, 1536-well; AID 1230, 2008; 0.11% of 210,000 active; cell-based MDM2 ubiquitination luciferase reporter, 2 h; 0 = plate control, 100 = twice control, blank-subtracted; signal enhancement, % at 5 µM; E3 ubiquitin-protein ligase Mdm2 (Homo sapiens), Q00987;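 active = signal enhancement of 30% or more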;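 note: luminescence tracks abundance of the self-degrading MDM2-luciferase fusion protein; higher signal means inhibition of MDM2 E3 ligase activity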
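Assay system: stable mammalian line carrying autodegrading MDM2–luciferase fusion reporter; Input: 2000 cells in each well; Compound dosing: single-point 5 µM; Schedule: 2 h compound exposure at 37 °C; Signal: SteadyLite luciferase luminescence after 15 min room-temperature reagent incubation; Evaluation: % luminescence enhancement versus blank-corrected plate control mean; Benchmarks: plate controls and plate blanks.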
* marks the source's active call; other numbers are inactive results; . = no result given; [ ] = another dose, or the depositor's remark. Compounds with a hit are over-represented: about 2.7% of the library has one in this group of screens.

SMILES	Wee1 degr inh	Hck-Nef inh	14-3-3 Bad PPI	TbHK1 inh	Mdm2 ligase inh
O=C(CN(CC1CCCO1)C(=O)c1nsc(Cl)c1Cl)NC1CCCC1 (stereo not given)	-1	29	-12	-1	-11
NC(=S)N/N=C/c1ccccc1OCCSc1ccc(Cl)cc1	0	-1	-12	-2	-4
C=C(C)c1cccc(C(C)(C)NC(=O)N(Cc2ccccc2)Cc2ccco2)c1	16*	-14	0	-3	-4
CCOC(=O)c1c(C)[nH]c(C(=O)OCCOc2ccccc2C)c1C	3	1	75*[fluorescence artefact?]	-1	-12
O=C1CN(C(=O)COc2cccc(F)c2)c2ccccc2N1	-3	0	3	2	-7
c1ccc(-c2nc3ccccc3nc2-c2ccccn2)nc1	2	-8	4	-28	-17
Cc1nnsc1C(=O)NNc1c(Cl)cccc1Cl	9.0*	0	-2	-10	3
COCCNC(=O)c1ccc2ccccc2n1	6	1	2	-1	-16
CCOC(=O)C1CCCN(C(=O)c2cc3c(=O)n4cccc(C)c4nc3n2C)C1 (stereo not given)	0	29	.	-8	.
CCOC(=O)c1c(CSc2nc(C)cc(C)c2C#N)n(C)c2cc(Br)c(OC(C)=O)cc12	1	1	-24	9	-4
CC(=O)c1ccc(OCC(O)Cn2nnc3ccccc32)cc1 (stereo not given)	0	0	-2	-5	36*
CN(C)c1ccc(NC(=O)CN2CCC(N3CCCCC3)CC2)cc1	0	3	75*	-8	1
COC(=O)c1ccc(NC(=O)CNC(=O)C2CCCCC2)cc1	-2	1	-5	1	-23
O=C(c1cccs1)N1CCN(Cc2cccnc2)CC1	.	.	76*	.	3
C/C(=N\NC(=O)CCC(=O)Nc1ccc(C)c(C)c1)c1cccs1	0	21	-9	-2	-2
CCOc1ccc(NC(=O)N[C@@H](Cc2ccccc2)C(=O)O)cc1	-3	15	-13	5	-14
CCOC(=O)C1=C(c2ccccc2)NC(N)=NC1c1ccc(OCc2ccc(Cl)cc2)c(OC)c1 (stereo not given)	-4	-31	94*	44	-5
OCCN1CCN(CC(O)COCC2COc3ccccc3O2)CC1 (stereo not given)	-4	0	-2	1	-18
Cc1ccc(NC(=O)CN2C(=O)S/C(=C\c3ccc(-c4cccc(C(=O)O)c4C)o3)C2=O)cc1C	-4	24	87*	34	-1
CN(C)Cc1c(O)c(Cl)cc2c3c(c(=O)oc12)CCCC3	-1	137*	4	-35	-20
CCc1nc(OCCN(CC)CC)c2oc3ccccc3c2n1	-2	8	80*	4	-14
CCOc1cc(N2CCOCC2)c(OCC)cc1NC1=NCCCCC1	-1	2	-6	-5	-17
CC1CCN(C(=O)CN2C(=O)c3ccccc3S2(=O)=O)CC1	9.3*	0	6	-4	20
CSc1cccc(NS(=O)(=O)c2ccc3c(c2)oc(=O)n3C)c1	-1	2	-2	1	-16
O=C(CCCN1C(=O)/C(=C/c2cccs2)SC1=S)NNC(=O)c1ccncc1	-5	28	-4	-11	-13
SMILES	Wee1 degr inh	Hck-Nef inh	14-3-3 Bad PPI	TbHK1 inh	Mdm2 ligase inh
COP(=O)(OC)c1nc(-c2cccc3ccccc23)oc1NCc1ccccc1	0	11	-16	-6	-16
COc1cccc(Sc2ccccc2/C=N/NC(N)=O)c1	4	21	-6	1	-16
O=C(O)C1CCN(c2ccc(S(=O)(=O)N3CCOCC3)cc2[N+](=O)[O-])CC1	-2	6	89*	2	6
CC(C)(C)C1CCC(OCC(O)CN2CCCC2)CC1 (stereo not given)	-2	16	-5	6	-22
Cc1cccc(OCC(=O)Nc2ccccc2-c2ccccc2)c1	0	4	-4	-4	10
Cc1cc(/C(N)=N/OC(=O)c2ccc(Cl)cc2)no1	1	-3	70*	-3	-23
CSc1nnc(-c2ccccc2)c(-c2ccccc2)n1	8.9*	6	-5	-20	-12
O=C(O)COc1ccccc1/C=N/NC(=O)CSc1nnc(SCc2ccccc2)s1	-4	17	11	-5	1
c1ccc(COc2ccc(OCCCn3cncn3)cc2)cc1	-1	5	-8	1	-11
Cc1cccc(Cn2c(=O)n(CCCC(=O)NCc3ccco3)c(=O)c3ccccc32)c1	-1	9	-7	12	4
COc1ccc(CN2CCOCC2)c(C)c1C	3	0	71*	-2	-8
Brc1ccc(-c2nnc(-c3cccc(Br)c3)o2)cc1	10*	0	-3	-5	-2
O=C(N/N=C/c1ccc(OC(=O)c2cccs2)cc1)c1cccc(F)c1	5	2	72*	2	-6
O=C(COc1ccc(Oc2ccccc2)cc1)NCc1cn2ccccc2n1	10*	26	-11	3	7
COc1ccc2ccccc2c1CN1CCN(Cc2ccccc2)CC1	-1	2	91*	7	-4
Cc1cc(Cl)c(S(=O)(=O)Nc2cccc(O)c2)cc1OCC(N)=O	9.9*	-1	-5	32	7
COc1ccc(Nc2cc(C(=O)NCCCN3CCN(C)CC3)c3ccccc3n2)cc1	-1	-1	0	-8	-9
Cc1cc(NC(=O)C2CC2)ncc1NC(=O)C12CC3CC(CC(C3)C1)C2	-1	-1	-7	2	30*
CN1CCc2nc3sc(C(=O)C45CC6CC(CC(C6)C4)C5)c(N)c3cc2C1	-1	-2	81*[fluorescence artefact?]	-4	2
Cc1ccc(C(=O)Nc2ccc3c(c2)OCO3)o1	0	1	7	-8	-3
Cc1nc(NC(=O)c2ccccc2)sc1-c1csc(Nc2cccc(Cl)c2)n1	-3	1	86*	-11	-15
COc1ccc2c(c1)nc(SCC(=O)c1cccs1)n2C	-1	0	71*	-1	-8
COc1cc(/C=N\NC(=O)c2ccc(C)nc2)ccc1OC(=O)c1ccc2c(c1)OCO2	1	13	74*	-10	-12
CC[n+]1cc(-c2ccccc2)nc(N2CCOCC2)n1	-3	0	82*[fluorescence artefact?]	-10	-14
